Legend:
[1] = test system: HCT-15; assay: Anticancer activity against human HCT-15 cells assessed as inhibition of cell growth incubated for 48 hrs by MTT assay; format: functional, cell-based; conditions: HCT-15, 48 h
Outline: (§1)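 MTT assay against a panel of human cancer lines (U-251 glioblastoma, PC-3 prostatic adenocarcinoma, K-562 chronic myelogenous leukemia, HCT-15 colorectal adenocarcinoma) and monkey kidney fibroblasts (COS-7). Cells were exposed to compounds for 48 h. IC50 (µM) came from MTT readings as the mean ± SD of two independent trials, each run in triplicate.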

[2] = test system: COS-7; assay: Anticancer activity against African green monkey COS7 cells assessed as inhibition of cell growth incubated for 48 hrs by MTT assay; format: cell-based; conditions: Chlorocebus aethiops, COS-7, 48 h; outline: as §1
[3] = test system: K562; assay: Anticancer activity against human K562 cells assessed as inhibition of cell growth incubated for 48 hrs by MTT assay; format: functional, cell-based; conditions: K562, 48 h; outline: as §1
[4] = test system: U-251; assay: Anticancer activity against human U-251 cells assessed as inhibition of cell growth incubated for 48 hrs by MTT assay; format: functional, cell-based; conditions: U-251, 48 h; outline: as §1
[5] = test system: PC-3; assay: Anticancer activity against human PC-3 cells assessed as inhibition of cell growth incubated for 48 hrs by MTT assay; format: functional, cell-based; conditions: PC-3, 48 h; outline: as §1

Row | Structure (SMILES) | IC50 [1] [µM] | IC50 [2] [µM] | IC50 [3] [µM] | IC50 [4] [µM] | IC50 [5] [µM]
1 | CCCCCCCCCCCCOc1cc(OCCCCCCCCCCCC)cc(C(=O)NCCN)c1 | > 1000 | > 1000 | > 1000 | > 1000 | > 1000
2 | CC(C)C(=O)N(CC(=O)NCCN)c1ccc([N+](=O)[O-])c(C(F)(F)F)c1 | > 100 | 15.2 | 18 | 24.1 | 20.1
3 | CCCCCCCCCCCCOc1cc(OCCCCCCCCCCCC)cc(C(=O)NCCNC(=O)CN(C(=O)C(C)C)c2ccc([N+](=O)[O-])c(C(F)(F)F)c2)c1 | 19.2 | > 1000 | 15.4 | 14.3 | 13.3
4 | CCCCCCCCCCCCOc1cc(OCCCCCCCCCCCC)cc(C(=O)OC)c1 | > 1000 | > 1000 | > 1000 | > 1000 | > 1000
5 | CCCCCCCCCCCCOc1cc(OCCCCCCCCCCCC)cc(C(=O)NCCN(CCC(=O)NCCNC(=O)CN(C(=O)C(C)C)c2ccc([N+](=O)[O-])c(C(F)(F)F)c2)CCC(=O)NCCNC(=O)CN(C(=O)C(C)C)c2ccc([N+](=O)[O-])c(C(F)(F)F)c2)c1 | 22.4 | > 1000 | 6.79 | 8.59 | 7.16
6 | COC(=O)CN(C(=O)C(C)C)c1ccc([N+](=O)[O-])c(C(F)(F)F)c1 | > 100 | 12.1 | 14.1 | 20.1 | 19.1
7 | CCCCCCCCCCCCOc1cc(OCCCCCCCCCCCC)cc(C(=O)NCCN(CCC(=O)OC)CCC(=O)OC)c1 | > 1000 | > 1000 | > 1000 | > 1000 | > 1000
8 | CC(C)C(=O)Nc1ccc([N+](=O)[O-])c(C(F)(F)F)c1 [FLUTAMIDE] | > 100 | 51.5 | 29.2 | 22.1 | 20.3
